The source of these data is ChEMBL document CHEMBL1955723, “Discovery and synthesis of namalide reveals a new anabaenopeptin scaffold and peptidase inhibitor” (J Med Chem, 2012).

SMILES strings stand for the structures. Calls of active or inactive are those of the source. No cut-off for these calls is given here.

Data set [1] can be described thus: Inhibition of alpha chymotrypsin using N-benzoyl-L-tyrosine ethyl ester as substrate at 60 ug/mL after 5 mins by colorimetry. A digest of the protocol:
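α-Chymotrypsin, 1 U, 25 °C, in a 10 mm quartz cuvette, 200 μL final; inhibitor from DMSO (typically 1 mM stock, 10 μL) or DMSO alone. Absorbance read at 256 nm after 5 min incubation; tested up to 60 μg/mL.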

In data set [2] the target is T1, Carboxypeptidase B2 (Homo sapiens) (UniProt Q96IY4).
T1 sequence (whole entry): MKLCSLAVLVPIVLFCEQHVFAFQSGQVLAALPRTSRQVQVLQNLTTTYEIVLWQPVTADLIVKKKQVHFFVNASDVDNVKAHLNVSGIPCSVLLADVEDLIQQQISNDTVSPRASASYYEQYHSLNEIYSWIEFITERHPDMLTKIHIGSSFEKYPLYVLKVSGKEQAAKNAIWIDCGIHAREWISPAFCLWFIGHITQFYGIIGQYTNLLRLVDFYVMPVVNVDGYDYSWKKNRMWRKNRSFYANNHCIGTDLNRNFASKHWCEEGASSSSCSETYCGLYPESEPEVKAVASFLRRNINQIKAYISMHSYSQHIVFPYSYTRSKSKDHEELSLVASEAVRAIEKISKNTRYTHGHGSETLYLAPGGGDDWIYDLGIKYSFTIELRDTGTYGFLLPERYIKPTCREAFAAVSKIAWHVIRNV
As to the kind of experiment: Inhibition of carboxypeptidase U at 60 ug/mL. A digest of the protocol:
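CPU (activated TAFI) assayed with a commercial TAFIa kit per manufacturer's instructions, run like the CPA/chymotrypsin assays; compounds tested up to 60 μg/mL.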

Another data set has as its target T2, Carboxypeptidase A1 (Bos taurus, UniProt P00730).
T2 sequence (P00730 whole entry): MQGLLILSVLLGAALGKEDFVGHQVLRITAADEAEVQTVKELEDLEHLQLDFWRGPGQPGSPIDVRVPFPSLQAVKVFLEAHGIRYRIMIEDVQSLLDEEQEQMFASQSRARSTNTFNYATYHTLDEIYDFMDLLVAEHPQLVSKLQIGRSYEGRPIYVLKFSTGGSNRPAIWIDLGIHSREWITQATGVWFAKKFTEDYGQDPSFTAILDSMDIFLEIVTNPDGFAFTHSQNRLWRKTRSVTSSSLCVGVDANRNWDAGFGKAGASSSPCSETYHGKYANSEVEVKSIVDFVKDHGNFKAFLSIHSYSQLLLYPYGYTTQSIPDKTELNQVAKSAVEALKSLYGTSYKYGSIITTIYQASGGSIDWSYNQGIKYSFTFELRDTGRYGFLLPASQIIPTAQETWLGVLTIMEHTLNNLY
As to the kind of experiment: Inhibition of bovine pancreas carboxypeptidase A using N-(4-methoxyphenylazoformyl)-phenylalanine as substrate after 5 mins by colorimetry. A digest of the protocol:
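Bovine pancreas CPA, 1 U, 25 °C, 200 μL final; inhibitor added from DMSO (typically 1 mM stock, 10 μL) or DMSO alone. Absorbance at 350 nm after 5 min. Curves fitted to %inhibition=[…].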

Data set [3] in a line: Solubility of the compound. The class given is physicochemical.
Data set [4] concerns the target T3, Carboxypeptidase A1 (Bos taurus) (UniProt P00730).
T3 sequence (whole entry): T2 sequence (P00730 whole entry)
Description: Inhibition of bovine pancreas carboxypeptidase A using N-(4-methoxyphenylazoformyl)-phenylalanine as substrate at 30 uM after 5 mins by colorimetry.

As to `CC[C@H](C)[C@@H]1NC(=O)[C@H](NC(=O)N[C@@H](Cc2ccccc2)C(=O)O)CCCCNC(=O)[C@H](Cc2ccccc2)NC1=O` [NAMALIDE], the inhibition entry in data set [1] and in data set [2] was “inactive” throughout. At Carboxypeptidase A1, 250 nM corresponded to half-maximal inhibition (IC50).

As for `CC[C@@H](C)[C@@H]1NC(=O)[C@H](NC(=O)N[C@@H](Cc2ccccc2)C(=O)O)CCCCNC(=O)[C@H](Cc2ccccc2)NC1=O`, the solubility entry in data set [3] is reported as “Insoluble”. In addition, the inhibition result in data set [4] is “inactive”.

As to `CC[C@H](C)[C@@H]1NC(=O)[C@H](N)CCCCNC(=O)[C@H](Cc2ccccc2)NC1=O`, the inhibition entry in data set [4], in data set [1] and in data set [2] was “inactive” in each case.

Regarding `CC[C@H](C)[C@H](NC(=O)[C@@H](CCCCN)NC(=O)N[C@@H](Cc1ccccc1)C(=O)O)C(=O)N[C@@H](Cc1ccccc1)C(N)=O`, the inhibition result in data set [1] and in data set [2] was “inactive” each time. Besides, half-maximal inhibition on Carboxypeptidase A1 (IC50) was put at 4500 nM.

As to `CC[C@H](C)[C@@H]1NC(=O)[C@@H](NC(=O)N[C@@H](Cc2ccccc2)C(=O)O)CCCCNC(=O)[C@H](Cc2ccccc2)NC1=O`, the inhibition entry in data set [4], in data set [1] and in data set [2] was “inactive” throughout.

Take `CC[C@H](C)[C@@H]1NC(=O)[C@H](NC(=O)N[C@@H](Cc2ccccc2)C(=O)O)CCCCNC(=O)[C@H](Cc2ccccc2)NC(=O)[C@H]([C@@H](C)CC)NC(=O)[C@H](NC(=O)N[C@@H](Cc2ccccc2)C(=O)O)CCCCNC(=O)[C@H](Cc2ccccc2)NC1=O`: the inhibition entry in data set [4] is “inactive”.
